Measurements gathered from unrelated publications.
Protocols differ between the studies behind these lines.
Target: Ephrin type-A receptor 3 (EPHA3, Homo sapiens, UniProt P29320)
Sequence (P29320 1-983, as in one of the studies): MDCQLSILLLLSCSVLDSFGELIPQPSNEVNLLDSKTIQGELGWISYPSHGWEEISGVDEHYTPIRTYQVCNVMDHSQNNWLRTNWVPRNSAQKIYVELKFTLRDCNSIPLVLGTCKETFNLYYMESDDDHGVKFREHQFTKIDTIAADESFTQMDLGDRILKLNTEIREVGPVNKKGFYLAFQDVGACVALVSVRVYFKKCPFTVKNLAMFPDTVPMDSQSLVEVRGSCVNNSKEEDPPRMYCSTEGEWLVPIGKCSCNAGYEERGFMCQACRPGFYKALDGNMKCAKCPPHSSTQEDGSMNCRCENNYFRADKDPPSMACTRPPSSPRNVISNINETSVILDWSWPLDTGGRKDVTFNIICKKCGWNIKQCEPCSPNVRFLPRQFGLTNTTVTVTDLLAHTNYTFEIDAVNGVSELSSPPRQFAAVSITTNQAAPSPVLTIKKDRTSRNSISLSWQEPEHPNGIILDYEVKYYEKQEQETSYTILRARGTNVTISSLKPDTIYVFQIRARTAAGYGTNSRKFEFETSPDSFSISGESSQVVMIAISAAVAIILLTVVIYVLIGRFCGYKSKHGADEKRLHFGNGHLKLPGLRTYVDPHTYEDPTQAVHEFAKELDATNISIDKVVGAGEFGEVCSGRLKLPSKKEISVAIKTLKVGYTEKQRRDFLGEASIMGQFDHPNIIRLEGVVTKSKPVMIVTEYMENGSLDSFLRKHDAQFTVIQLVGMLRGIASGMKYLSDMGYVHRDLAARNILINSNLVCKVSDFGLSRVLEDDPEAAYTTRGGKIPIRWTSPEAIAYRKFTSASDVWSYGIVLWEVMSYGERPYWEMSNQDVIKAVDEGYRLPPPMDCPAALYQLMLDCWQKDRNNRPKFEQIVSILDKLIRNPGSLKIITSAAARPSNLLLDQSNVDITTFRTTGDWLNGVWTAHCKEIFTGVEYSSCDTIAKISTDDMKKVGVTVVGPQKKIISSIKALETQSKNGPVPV

Compound	effect on	action	method	tested at	endpoint	result
CN(C)C1CCN(CC#Cc2nn(C3CCCC3)c3nc(NCc4ccccc4)ncc23)C1 (centres unmarked)	enzyme activity	inhibitor	FRET	1 µM	inhibition	-9%
CCCCN(CCCC)C(=O)CN1C[C@@H](c2cc(OC)c3c(c2)OCO3)[C@H](C(=O)O)[C@H]1CC(C)(C)CCC	cell-free assay		competition with immobilised ligand	1 µM	remaining binding	95.3%
Nc1nc(Nc2ccc(S(N)(=O)=O)cc2)nn1C(=O)c1c(F)cccc1F	cell-free assay			0.5 µM	remaining signal	107%
O=C(NC[C@@H]1[C@H]2CN(C(=O)OCc3cc(C(F)(F)F)cc(C(F)(F)F)c3)C[C@@H]12)c1ccc2[nH]nnc2c1	cell-free assay		competition with immobilised ligand	1 µM	remaining binding	100%
Cc1ccc(Nc2nccc(N(C)c3ccc4c(C)n(C)nc4c3)n2)cc1S(N)(=O)=O	enzyme activity	inhibitor		10 µM	inhibition	30%
CCc1ccccc1C(=O)Nc1n[nH]c2c(C)c(F)c(C3C(C#N)=C(C)N(C)C(C)=C3C#N)cc12	cell-free assay		competition with immobilised ligand	1 µM	remaining binding	100%
CCCOc1ccc(OC)c(F)c1C(=O)c1ccc(C(=O)N[C@@H]2CNC[C@H]2NC(=O)c2ccc3[nH]ncc3c2)cc1	enzyme activity	inhibitor		10 µM	remaining activity	61%
C#Cc1cccc(Nc2ncnc3cc(OCCOC)c(OCCOC)cc23)c1	cell-free assay			0.5 µM	remaining signal	93.2%
COc1ccc2c(c1)O[C@@H](c1ccc(OC)c(OC)c1)C[C@H]2NC(=O)C1(c2ccc3c(c2)OC(F)(F)O3)CC1	cell-free assay		competition with immobilised ligand	1 µM	remaining binding	91%
N#CCCc1ccc2c(c1)-c1[nH]c3ccc([N+](=O)[O-])cc3c1CC(=O)N2	cell-free assay			0.5 µM	remaining signal	93.9%
Nc1ncnc2occ(-c3ccc(NC(=O)Nc4cc(C(F)(F)F)ccc4F)cc3)c12	cell-free assay			20 µM	remaining signal	16%
O=C1NC(=O)c2cc(Nc3ccc(F)cc3)c(Nc3ccc(F)cc3)cc21	cell-free assay			0.5 µM	remaining signal	96.6%
CNC(=O)Nc1ccc2c(c1)CC[C@@]21OC(=O)N(CC(=O)N(Cc2ccc(F)cc2)[C@@H](C)C(F)(F)F)C1=O	cell-free assay		competition with immobilised ligand	1 µM	remaining binding	100%
CC(C)(O)[C@H]1CC[C@H](Nc2ccc3ncc(-c4cccc(C(F)(F)F)c4)n3n2)CC1	enzyme activity	inhibitor		1 µM	remaining activity	107%
CNC(=O)c1cc2c(Oc3ccc(NC(=O)C4(C(=O)Nc5ccc(F)cc5)CC4)cc3)ccnc2cc1OC	enzyme activity	inhibitor	radiometric	1 µM	inhibition	95%
CC(C)(C)c1nc(-c2cccc(NS(=O)(=O)c3c(F)cccc3F)c2F)c(-c2ccnc(N)n2)s1	enzyme activity	inhibitor	radiometric	1 µM	remaining activity	91%
CNC(=O)c1cc(Oc2ccc(NC(=O)Nc3ccc(Cl)c(C(F)(F)F)c3)cc2)ccn1	enzyme activity	inhibitor		10 µM	inhibition	95%
N#CC1(c2ccccn2)CCN(Cc2cc(C(=O)N3CCCC3)c(=O)n3ccccc23)CC1	cell-free assay		competition with immobilised ligand	1 µM	remaining binding	100%
CCN(CC)c1ccc(C2=NNC(=O)CC2C)cc1[N+](=O)[O-] (centres unmarked)	enzyme activity	inhibitor		10 µM	remaining activity	100%
Cc1ccc(C(=O)NCc2ccsc2)cc1C#Cc1cn(C(C)C)c2ncnc(N)c12	enzyme activity	inhibitor		1 µM	activity vs control	45%
CN(c1nccc(-c2cnn3ncccc23)n1)C1CC1	binding			1 µM	remaining binding	100%
COc1cc(Cl)c(C(=O)N[C@@H](CN[C@H]2CC[C@@H](N)CC2)Cc2ccc(C#N)cc2)cc1-c1ccc(CN[C@H](C)c2ccc(C)cc2)o1	enzyme activity	inhibitor		1 µM	remaining activity	69%
CCOCCn1cc(C(=O)Nc2ccc(-n3nc(-c4cccnc4)cc3C(F)(F)F)cn2)ccc1=O	cell-free assay		competition with immobilised ligand	1 µM	remaining binding	99%
